How the values were obtained:
Squalene synthase = molecular target: T1, Squalene synthase (Rattus norvegicus, UniProt Q02769); assay: Tested for inhibition against squalene synthase enzyme in rat liver
T1 sequence (Q02769 whole entry): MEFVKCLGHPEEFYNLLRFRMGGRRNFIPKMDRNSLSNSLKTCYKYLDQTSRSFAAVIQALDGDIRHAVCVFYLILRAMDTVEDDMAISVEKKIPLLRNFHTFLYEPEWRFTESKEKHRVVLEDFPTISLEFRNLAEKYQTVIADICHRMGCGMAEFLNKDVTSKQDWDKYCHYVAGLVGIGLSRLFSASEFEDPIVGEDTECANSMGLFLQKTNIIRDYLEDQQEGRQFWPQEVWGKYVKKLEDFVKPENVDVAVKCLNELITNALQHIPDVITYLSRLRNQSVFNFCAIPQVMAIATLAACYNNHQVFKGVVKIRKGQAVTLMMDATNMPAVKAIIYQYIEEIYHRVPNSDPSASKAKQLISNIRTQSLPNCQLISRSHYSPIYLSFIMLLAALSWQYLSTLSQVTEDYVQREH

HepG2 [1] = assay: Concentration required to inhibit cholesterol synthesis in Hep G2 cells; type: functional, cell-based; conditions: Homo sapiens
Outline: (§1)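 Hep G2 cells held 2 days in lipoprotein-depleted FBS to stimulate sterol synthesis, then given inhibitor in serum-free medium for 2 h. 15 μCi [5-3H]mevalonate (0.2 mCi/mmol) added for 1 h. Cells washed and saponified, and radioactivity counted by scintillation.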

HepG2 [2] = assay: Concentration required to inhibit cholesterol synthesis in Hep G2 cells relative to control (IC50 of L-694,599); type: functional, Homo sapiens; outline: as §1
Mus musculus [3] = assay: Tested for its ability to inhibit the incorporation of [5-3H]-mevalonolactone into cholesterol by in vivo mouse assay by peroral administration at a dose of 40 mg/kg; type: functional; conditions: route oral
Outline: (§2)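 Female Swiss Webster mice (~25 g), six per group, dosed po by gavage with inhibitor suspended in 5% emulphor. 30 min later, 0.5 μCi/mouse [5-3H]mevalonolactone in saline given sc. Livers removed 30 min after that and saponified in KOH/EtOH overnight at 55 °C, then petroleum-ether extracted. Nonsaponifiable dpm counted. Compounds first tested at a single dose (typically 12 or 24 mg/kg).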

[4] = molecular target: T2, Squalene synthase (Rattus norvegicus) (UniProt Q02769); assay: concentration required to inhibit rat liver squalene synthase enzyme relative to control (L-694,599)
T2 sequence (whole entry): T1 sequence (Q02769 whole entry)
Outline: (§3)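 Enzyme from rat liver. […] Inhibitors added in DMSO (0.3% final) as 3-fold serial dilutions, usually up to 30 ng/mL (about 40 nM). IC50 read from % inhibition vs log concentration.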

Mus musculus [5] = assay: Ability to inhibit the incorporation of [5-3H]-mevalonolactone into cholesterol by in vivo mouse assay by peroral administration at a dose of 24 mg/kg; type: functional; conditions: route oral; outline: as §2
[6] = molecular target: T2, Squalene synthase (Rattus norvegicus); assay: Concentration required to inhibit rat liver squalene synthase enzyme relative to control (L-694,599); outline: as §3
[7] = molecular target: T3, Squalene synthase (Mus musculus) (UniProt P53798); assay: Tested for the effective dose required for the incorporation of [5-3H]-mevalonolactone into cholesterol by in vivo mouse assay by peroral administration; type: functional, organism-based; outline: as §2
T3 sequence (whole entry): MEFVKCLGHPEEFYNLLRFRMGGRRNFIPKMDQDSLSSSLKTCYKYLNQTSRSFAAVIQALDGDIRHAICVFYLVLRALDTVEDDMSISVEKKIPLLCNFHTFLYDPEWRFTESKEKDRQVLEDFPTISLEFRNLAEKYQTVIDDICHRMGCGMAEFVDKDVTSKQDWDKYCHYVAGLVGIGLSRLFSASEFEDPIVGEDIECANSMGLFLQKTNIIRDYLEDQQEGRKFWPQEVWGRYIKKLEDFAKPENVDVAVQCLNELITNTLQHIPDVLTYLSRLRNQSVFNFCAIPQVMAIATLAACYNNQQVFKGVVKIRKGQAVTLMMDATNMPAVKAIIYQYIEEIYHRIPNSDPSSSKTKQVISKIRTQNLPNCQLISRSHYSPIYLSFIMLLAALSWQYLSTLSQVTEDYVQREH

Mus musculus [8] = assay: Tested for its ability to inhibit the incorporation of [5-3H]-mevalonolactone into cholesterol by in vivo mouse assay by peroral administration at a dose of 12 mg/kg; type: functional; conditions: route oral; outline: as §2

SMILES | IC50 (Squalene synthase) [nM] | IC50 (HepG2 [1]) [nM] | Relative activity [4] | Relative activity [6] | ED50 [7] [mg/kg] | Relative activity (HepG2 [2]) | inhibition in vivo at 40 mg/kg (Mus musculus [3]) [%] | inhibition in vivo at 24 mg/kg (Mus musculus [5]) [%] | inhibition in vivo at 12 mg/kg (Mus musculus [8]) [%]
C=C(CCC12OC(C(=O)O)C(O)(C(=O)O)C(C(=O)O)(O1)[C@H](OCCCCCCCCCCCCCCCC)[C@H]2O)[C@@H](OC(C)=O)[C@H](C)Cc1ccccc1 (stereo partly specified) | 0.79 | 14000 | 0.15 |  |  | 0.49 |  |  | 
C=C(CCC12OC(C(=O)O)C(O)(C(=O)O)C(C(=O)O)(O1)[C@H](OC(=O)NCC13CC4CC(CC(C4)C1)C3)[C@H]2O)[C@@H](OC(C)=O)[C@H](C)Cc1ccccc1 (stereo partly specified) | 0.8 |  |  | 0.46 | > 24 |  |  | -5 | 
CCCC(=O)O[C@@H]1[C@@H](O)C2(CCCCc3ccccc3)OC(C(=O)O)C(O)(C(=O)O)C1(C(=O)O)O2 (stereo partly specified) | > 3000 |  |  | 0 |  |  |  |  | 5
C=C(CCC12OC(C(=O)O)C(OCCCCCCCCOc3ccccc3)(C(=O)O)C(C(=O)O)(O1)[C@H](OCCCCCCCCOc1ccccc1)[C@H]2O)[C@@H](OC(C)=O)[C@H](C)Cc1ccccc1 (stereo partly specified) | 8.2 |  | 0.02 |  |  |  |  |  | 
CCCC(=O)O[C@@H]1[C@@H](O)C2(CCCC[C@H](C)Cc3ccccc3)OC(C(=O)O)C(O)(C(=O)O)C1(C(=O)O)O2 (stereo partly specified) | 110 |  |  | 0.0026 |  |  |  |  | -3
C=C(CCC12OC(C(=O)O)C(O)(C(=O)O)C(C(=O)O)(O1)[C@H](OC)[C@H]2O)[C@@H](OC(C)=O)[C@H](C)Cc1ccccc1 (stereo partly specified) | 22 |  |  | 0.004 | < 12 |  |  |  | 73
C=C(CCC12OC(C(=O)O)C(O)(C(=O)O)C(C(=O)O)(O1)[C@H](OC(=O)SC(C)C)[C@H]2O)[C@@H](OC(C)=O)[C@H](C)Cc1ccccc1 (stereo partly specified) | 3.4 |  | 0.06 |  | 14 |  |  |  | 
C=C(CCC12OC(C(=O)O)C(O)(C(=O)O)C(C(=O)O)(O1)[C@H](OC(=O)CCCC)[C@H]2O)[C@@H](OC(C)=O)[C@H](C)Cc1ccccc1 (stereo partly specified) |  |  |  |  | > 24 |  |  | 40 | 
C=C(CCC12OC(C(=O)O)C(OCCCCCCCCCCCC)(C(=O)O)C(C(=O)O)(O1)[C@H](OCCCCCCCCCCCC)[C@H]2O)[C@@H](OC(C)=O)[C@H](C)Cc1ccccc1 (stereo partly specified) | 17 |  | 0.02 |  |  |  |  |  | 
C=C(CCC12OC(C(=O)O)C(OCCCCCCCCCCCOc3ccccc3)(C(=O)O)C(C(=O)O)(O1)[C@H](O)[C@H]2O)[C@@H](OC(C)=O)[C@H](C)Cc1ccccc1 (stereo partly specified) | 1.1 |  | 0.11 |  |  |  |  |  | 
C=C(CCC12OC(C(=O)O)C(O)(C(=O)O)C(C(=O)O)(O1)[C@H](OC(=O)CCC)[C@H]2O)[C@@H](OC(=O)CC)[C@H](C)Cc1ccccc1 (stereo partly specified) | 8.8 |  |  | 0.03 |  |  |  | 67 | 
C=C(CCC12OC(C(=O)O)C(O)(C(=O)O)C(C(=O)O)(O1)[C@H](OC(=O)CC(C)(C)C)[C@H]2O)[C@@H](OC(C)=O)[C@H](C)Cc1ccccc1 (stereo partly specified) | 2 |  | 0.15 |  | > 12 |  |  |  | 25
C=C(CCC12OC(C(=O)O)C(O)(C(=O)O)C(C(=O)O)(O1)[C@H](O)[C@H]2O)[C@@H](OC(C)=O)[C@H](C)Cc1ccccc1 (stereo partly specified) |  |  |  |  | > 24 |  |  | 34 | 
C=C(CCC12OC(C(=O)O)C(OCCCCCCCCOc3ccccc3)(C(=O)O)C(C(=O)O)(O1)[C@H](O)[C@H]2O)[C@@H](OC(C)=O)[C@H](C)Cc1ccccc1 (stereo partly specified) | 0.81 |  | 0.16 |  |  |  |  |  | 
CC[C@H](C)C[C@H](C)CCC(=O)O[C@@H]1[C@@H](O)C2(CCCCCCc3ccccc3)OC(C(=O)O)C(O)(C(=O)O)C1(C(=O)O)O2 (stereo partly specified) | 1.8 |  |  | 0.144 |  |  |  | -2 | 
C=C(CCC12OC(C(=O)O)C(O)(C(=O)O)C(C(=O)O)(O1)[C@H](OC(=O)CCCCCCCCCCCCCCC)[C@H]2O)[C@@H](OC(C)=O)[C@H](C)Cc1ccccc1 (stereo partly specified) | 0.52 | 2500 |  | 0.27 |  | 2.2 |  |  | 
C=C(CCC12OC(C(=O)O)C(OCCCCCCCCCCCCCC)(C(=O)O)C(C(=O)O)(O1)[C@H](O)[C@H]2O)[C@@H](OC(C)=O)[C@H](C)Cc1ccccc1 (stereo partly specified) | 0.75 |  | 0.17 |  |  |  |  |  | 

Now from value to compound, other results behind:

IC50 (Squalene synthase) [nM] | IC50 (HepG2 [1]) [nM] | Relative activity [4] | Relative activity [6] | ED50 [7] [mg/kg] | SMILES | Relative activity (HepG2 [2]) | inhibition in vivo at 40 mg/kg (Mus musculus [3]) [%] | inhibition in vivo at 24 mg/kg (Mus musculus [5]) [%] | inhibition in vivo at 12 mg/kg (Mus musculus [8]) [%]
0.09 | 1500 | 1.26 |  |  | C=C(CCC12OC(C(=O)O)C(O)(C(=O)O)C(C(=O)O)(O1)[C@H](OCCCCCCCCCCCCCC)[C@H]2O)[C@@H](OC(C)=O)[C@H](C)Cc1ccccc1 (stereo partly specified) | 6 | 0 |  | 
0.38 | 8000 |  | 0.45 |  | C=C(CCC12OC(C(=O)O)C(O)(C(=O)O)C(C(=O)O)(O1)[C@H](OC(=O)CCCCCCCCCCc1ccccc1)[C@H]2O)[C@@H](OC(C)=O)[C@H](C)Cc1ccccc1 (stereo partly specified) | 1.37 |  | 11 | 
0.17 | 8800 |  | 1.29 |  | C=C(CCC12OC(C(=O)O)C(O)(C(=O)O)C(C(=O)O)(O1)[C@H](OC(=O)NCCCCCCCCCCCC)[C@H]2O)[C@@H](OC(C)=O)[C@H](C)Cc1ccccc1 (stereo partly specified) | 1.02 |  | 0 | 
0.19 | 7500 |  | 0.74 |  | C=C(CCC12OC(C(=O)O)C(O)(C(=O)O)C(C(=O)O)(O1)[C@H](OC(=O)CC[C@@H](C)C[C@@H](C)CC)[C@H]2O)[C@@H](OC(C)=O)[C@H](C)Cc1ccccc1 (stereo partly specified) | 0.8 |  |  | 
0.2 | 900 |  | 1.1 |  | C=C(CCC12OC(C(=O)O)C(O)(C(=O)O)C(C(=O)O)(O1)[C@H](OC(=O)CCCCCCCCCCCCC)[C@H]2O)[C@@H](OC(C)=O)[C@H](C)Cc1ccccc1 (stereo partly specified) | 6.11 |  |  | 
0.42 |  | 0.69 |  |  | C=C(CCC12OC(C(=O)O)C(O)(C(=O)O)C(C(=O)O)(O1)[C@H](OC(=O)/C=C/[C@@H](C)C[C@@H](C)CC)[C@H]2O)[C@@H](OC(=O)CC)[C@H](C)Cc1ccccc1 (stereo partly specified) |  |  | -4 | 
0.24 |  | 1.67 |  |  | C=C(CCC12OC(C(=O)O)C(O)(C(=O)O)C(C(=O)O)(O1)[C@H](OC(=O)/C=C/[C@@H](C)C[C@@H](C)CC)[C@H]2O)C[C@H](C)Cc1ccccc1 (stereo partly specified) |  |  |  | 
0.37 |  |  | 1.38 |  | CC(=O)OC(CCCC12OC(C(=O)O)C(O)(C(=O)O)C(C(=O)O)(O1)[C@H](OC(=O)CC/C=C/C(C)CCCc1ccccc1)[C@H]2O)C(C)Cc1ccccc1 (stereo partly specified) |  | 20 |  | 
0.21 | 2200 | 1.43 |  |  | C=C(CCC12OC(C(=O)O)C(O)(C(=O)O)C(C(=O)O)(O1)[C@H](OCCCCCCCCCC)[C@H]2O)[C@@H](OC(C)=O)[C@H](C)Cc1ccccc1 (stereo partly specified) | 4.09 | 28 |  | 
0.16 |  | 0.81 |  |  | C=C(CCC12OC(C(=O)O)C(O)(C(=O)O)C(C(=O)O)(O1)[C@H](OCCCCCCCCOc1ccccc1)[C@H]2O)[C@@H](OC(C)=O)[C@H](C)Cc1ccccc1 (stereo partly specified) |  | 4 |  | 
0.07 | 1300 | 1.71 |  |  | C=C(CCC12OC(C(=O)O)C(O)(C(=O)O)C(C(=O)O)(O1)[C@H](OC(=O)NCCCCCCCCCCCOc1ccccc1)[C@H]2O)[C@@H](OC(C)=O)[C@H](C)Cc1ccccc1 (stereo partly specified) | 0.64 |  | 56 | 
0.14 |  |  | 1 |  | CC(/C=C/CCC(=O)O[C@@H]1[C@@H](O)C2(CCCCC(C)Cc3ccccc3)OC(C(=O)O)C(O)(C(=O)O)C1(C(=O)O)O2)CCCc1ccccc1 (stereo partly specified) |  |  | 8 | 
0.13 | 2000 |  | 1.08 |  | C=C(CCC12OC(C(=O)O)C(O)(C(=O)O)C(C(=O)O)(O1)[C@H](OC(=O)CCCCCCCCCCOc1ccccc1)[C@H]2O)[C@@H](OC(C)=O)[C@H](C)Cc1ccccc1 (stereo partly specified) | 3.4 |  | 11 | 
